From ChEMBL document CHEMBL2311278, “Novel fluorescent cephalosporins: synthesis, antimicrobial activity and photodynamic inactivation of antibiotic resistant bacteria” (2013)
Calls of active or inactive are those of the source. The rule behind the calls is not given here.

Legend:
[1] = tested on: Staphylococcus aureus ATCC 25923; test: Binding affinity to Staphylococcus aureus ATCC 25923 assessed per 10^8 cells/ml at 50 uM after overnight incubation by fluorescence analysis
Staphylococcus aureus [2] = test: Binding affinity to methicillin-resistant Staphylococcus aureus MRSA2 assessed per 10^8 cells/ml at 50 uM after overnight incubation by fluorescence analysis; format: functional, organism-based
In short: (§1)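 Incubated with compound, then pelleted, dissolved in 2% SDS, held at 4 °C overnight and sonicated 30 min. Fluorescence intensity compared with that of free compound (50 µM, or 5 µM for the more fluorescent analogue); expressed per 10⁸ cells/mL.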

Staphylococcus aureus [3] = test: Binding affinity to methicillin-resistant Staphylococcus aureus MRSA1 assessed per 10^8 cells/ml at 50 uM after overnight incubation by fluorescence analysis; format: functional, organism-based
In short: as §1

Staphylococcus aureus [4] = test: Antibacterial activity against methicillin-resistant Staphylococcus aureus MRSA2 after 24 hrs; format: functional; settings: MRSA2, 24 h
In short: (§2)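 Broth microdilution in Mueller–Hinton medium. Inocula grown from single colonies at 35 °C to 10⁸ CFU/mL by turbidimetry, then added at ~10⁶ CFU/mL to serial dilutions of compound starting at 256 µg/mL (stocks in ddH2O). Incubated 37 °C for 24 h.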

[5] = tested on: metallo-beta-lactamase L1 (Stenotrophomonas maltophilia); test: Activity at Stenotrophomonas maltophilia metallo-beta-lactamase L1 expressed in Escherichia coli BL21 (DE3) by Michaelis-Menten equation analysis
Staphylococcus aureus [6] = test: Antibacterial activity against methicillin-resistant Staphylococcus aureus MRSA1 after 24 hrs; format: functional; settings: MRSA1, 24 h
In short: as §2

[7] = tested on: metallo-beta-lactamase CcrA (Bacteroides fragilis); test: Activity at Bacteroides fragilis metallo-beta-lactamase CcrA expressed in Escherichia coli BL21 (DE3) by Michaelis-Menten equation analysis
Klebsiella pneumoniae [8] = test: Antibacterial activity against Klebsiella pneumoniae ATCC 700603 after 24 hrs; format: functional; settings: ATCC 700603, 24 h
In short: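 Broth microdilution in Mueller-Hinton medium. A single LB-plate colony was grown in Mueller-Hinton broth at 35 °C for 2–6 h to 10⁸ CFU/mL by turbidimetry. Compounds were dissolved in ddH₂O and serially diluted in Mueller-Hinton medium from 256 downward. About 10⁶ CFU/mL bacteria were added, and plates were incubated at 37 °C for 24 h.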

Klebsiella pneumoniae [9] = test: Photodynamic inactivation of Klebsiella pneumoniae ATCC 700603 assessed as lethality at 6 uM after overnight incubation by traditional surface plating method in presence of 126 J/cm 2 white light irradiation; format: functional
In short: (§3)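 Mixed 1:1 with compound and kept in the dark at 37 °C for 30 min with shaking, then exposed to filtered xenon white light (400–800 nm, 350 mW/cm²). Cells diluted in PBS, ~10⁴ CFU/mL plated on LB agar and grown overnight at 37 °C. Treated-and-irradiated CFU divided by untreated, unirradiated CFU; triplicate. Dark controls had no irradiation.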

[10] = tested on: Staphylococcus aureus ATCC 25923; test: Binding affinity to Staphylococcus aureus ATCC 25923 assessed per 10^8 cells/ml at 5 uM after overnight incubation by fluorescence analysis
Staphylococcus aureus [11] = test: Binding affinity to methicillin-resistant Staphylococcus aureus MRSA2 assessed per 10^8 cells/ml at 5 uM after overnight incubation by fluorescence analysis; format: functional, organism-based
In short: as §1

Staphylococcus aureus [12] = test: Binding affinity to methicillin-resistant Staphylococcus aureus MRSA1 assessed per 10^8 cells/ml at 5 uM after overnight incubation by fluorescence analysis; format: functional, organism-based
In short: as §1

Klebsiella pneumoniae [13] = test: Antibacterial activity against Klebsiella pneumoniae ATCC 700603 assessed as lethality at 10 uM after overnight incubation by traditional surface plating method; format: functional
In short: as §3

Staphylococcus aureus [14] = test: Binding affinity to methicillin-resistant Staphylococcus aureus MRSA2 at 50 uM after overnight incubation by confocal image analysis; format: functional, organism-based
In short: (§4)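 Incubated with 50 µM compound in the dark with shaking, washed twice in PBS and imaged by confocal fluorescence and differential interference contrast microscopy.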

Klebsiella pneumoniae [15] = test: Photodynamic inactivation of Klebsiella pneumoniae ATCC 700603 assessed as lethality at 6 uM after overnight incubation by traditional surface plating method in presence of 189 J/cm 2 white light irradiation; format: functional
In short: as §3

Staphylococcus aureus [16] = test: Binding affinity to methicillin-resistant Staphylococcus aureus MRSA1 at 50 uM after overnight incubation by confocal image analysis; format: functional, organism-based
In short: as §4

[17] = Binding affinity to Klebsiella pneumoniae ATCC 700603 at 50 uM after overnight incubation by confocal image analysis
Klebsiella pneumoniae [18] = test: Photodynamic inactivation of Klebsiella pneumoniae ATCC 700603 assessed as lethality at 10 uM after overnight incubation by traditional surface plating method in presence of 350 mW/cm2 white light irradiation; format: functional
In short: as §3

Row | SMILES | Activity [1] | Activity (Staphylococcus aureus [2]) | Activity (Staphylococcus aureus [3]) | MIC (Staphylococcus aureus [4]) | Km [5] | Vmax [5] | kcat [5] | MIC (Staphylococcus aureus [6]) | Km [7] | Vmax [7] | kcat [7] | MIC (Klebsiella pneumoniae [8]) | Activity (Klebsiella pneumoniae [9]) | further results
1 | O=C(O)c1cc2ccccc2oc1=O | 0.68 µM | 0.81 µM | 0.71 µM | – | – | – | – | – | – | – | – | – | – | –
2 | O=C(Cc1cccs1)N[C@@H]1C(=O)N2C(C(=O)O)=C(CSc3ccc(NC(=O)c4cc5c(ccc6ccccc65)oc4=O)cc3)CS[C@H]12 | 6.59 µM | 2.95 µM | 3.14 µM | > 128 µg/mL | 20.2 µM | 0.59 µM/s | 29.5 s⁻¹ | > 128 µg/mL | 24.4 µM | 0.604 µM/s | 121 s⁻¹ | > 128 µg/mL | inactive | –
3 | O=C(O)c1cc2c(ccc3ccccc32)oc1=O | – | – | – | – | – | – | – | – | – | – | – | – | inactive | Activity [10]: 0.044 µM; Activity (Staphylococcus aureus [11]): 0.033 µM; Activity (Staphylococcus aureus [12]): 0.03 µM
4 | O=C(Cc1cccs1)N[C@@H]1C(=O)N2C(C(=O)O)=C(CSc3ccc(NC(=O)c4cc5ccccc5oc4=O)cc3)CS[C@H]12 | 2.13 µM | 1.82 µM | 2.15 µM | > 128 µg/mL | 6.02 µM | 0.471 µM/s | 23.5 s⁻¹ | > 128 µg/mL | 38.3 µM | 1.05 µM/s | 209 s⁻¹ | > 128 µg/mL | 84% | Activity (Klebsiella pneumoniae [13]): <5%; Activity (Staphylococcus aureus [14]): Active; Activity (Klebsiella pneumoniae [15]): >95%; Activity (Staphylococcus aureus [16]): Active; Activity [17]: Active; Activity (Klebsiella pneumoniae [18]): >65%
